Legend:
[1] = Stability in mouse serum incubated up to 6 hrs by HPLC analysis; assay type: ADME, cell-free
[2] = Drug uptake in human SK-N-SH cells assessed as [125I]-2'-deoxy-5-iodo-uridine level at 38 kBq/mL after 1 hr by gamma counting method; assay type: ADME, cell-based
Summary of the method: (§1)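 SK-N-SH cells were exposed to 125I compound at an extracellular 38 kBq/mL for 1 h or continuously for 24 h. Cell-associated 125I was gamma-counted per cell.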

[3] = Drug uptake in human SK-N-SH cells assessed as [125I]-2'-deoxy-5-iodo-uridine level at 38 kBq/mL after 24 hrs by gamma counting method; assay type: ADME, cell-based; summary of the method: as §1
[4] = Dissociation constant, pKa of compound; assay type: physicochemical
[5] = Partition coefficient, logP of compound; assay type: physicochemical; conditions: octanol/water
[6] = Half life in human serum incubated up to 24 hrs by HPLC analysis; assay type: ADME, cell-free
[7] = Stability in human serum assessed as intact compound level after 5 mins by HPLC analysis; assay type: ADME, cell-free; conditions: read-out: Stability
Summary of the method: (§2)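 Radioiodinated guanidines were incubated in mouse, human or pig serum and analyzed by radio-HPLC on a C18 column at 0.8 mL/min. The gradient was 0–95% CH3CN over 50 min, then 95% for 20 min. Intact compound was fitted to monoexponential degradation to give half-life. Values are average ± std err.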

[8] = Stability in human serum assessed as intact compound level after 60 mins by HPLC analysis; assay type: ADME, cell-free; conditions: read-out: Stability; summary of the method: as §2
[9] = Stability in human SK-N-SH cells assessed as parent compound level after 24 hrs by HPLC analysis; assay type: ADME, cell-based; conditions: read-out: Stability
Summary of the method: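 The compound was incubated 24 h in cell culture medium without cells or with SK-N-SH cells. Intact compound and 125IUdR catabolite were quantified by radio-HPLC on a C18 column at 0.8 mL/min, with a 0–95% CH3CN gradient over 50 min and 95% for 20 min.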

[10] = Stability in mouse serum incubated up to 24 hrs by HPLC analysis; assay type: ADME, cell-free
[11] = Drug uptake in human SK-N-SH cells using 125I labelled compound by gamma counting method; assay type: ADME, cell-based
[12] = Drug recovery in mouse N1E-115 cells assessed as [125I]-2'-deoxy-5-iodo-uridine level in nucleus after 24 hrs by gamma counting method relative to control; assay type: ADME, cell-based; conditions: n1e-115, 24 h, in the assay text read “in DNA” for “in nucleus”
Summary of the method: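 N1E-115 murine neuroblastoma cells were incubated 24 h with 125I agent. Subcellular fractions (cytoplasm, nucleus, DNA pellet) were gamma-counted as percentage of recovered 125I.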

[13] = Drug uptake in human SK-N-SH cells assessed as level of 125I-incorporation into DNA after 1 hr and followed by compound washout with non-radioactive medium/PBS and measured immediately by gamma counting method relative to control; assay type: ADME, cell-based
Summary of the method: (§3)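 SK-N-SH cells exposed to the 125I-labelled guanidine for 1 h, then washed with nonradioactive medium and PBS. Cells were either processed at once (1 h) or given fresh nonradioactive medium and returned to the incubator for 23 h (24 h). Subcellular fractions (cytoplasm, DNA) were counted by γ-counter. Values are mean and SD, n ≥ 3.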

[14] = Drug uptake in human SK-N-SH cells assessed as level of 125I-incorporation into DNA incubated 1 hr followed by compound washout with non-radioactive medium/PBS and measured after 23 hrs by gamma counting method relative to control; assay type: ADME, cell-based; summary of the method: as §3
[15] = biological target: T1, Sodium-dependent noradrenaline transporter (Homo sapiens, UniProt P23975); experiment: Substrate activity at NET in human SK-N-SH cells assessed as drug uptake per cell at 37 kBq/ml incubated for 1 hr in presence of nonradioactive MIBG at 37 degC by filtration based gamma counting method; assay type: ADME
[16] = biological target: T1, Sodium-dependent noradrenaline transporter; experiment: Substrate activity at NET in human SK-N-SH cells assessed as drug uptake per cell at 37 kBq/ml incubated for 1 hr in presence of nonradioactive MIBG at 4 degC by filtration based gamma counting method; assay type: ADME
[17] = Drug uptake in cytoplasm of human SK-N-SH cells at 39.3 +/- 0.3 kBq/mL after 1 hr and followed by compound washout with non-radioactive medium/PBS and measured immediately by gamma counting method relative to control; assay type: ADME, subcellular
Summary of the method: (§4)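 SK-N-SH cells were exposed 1 h to 125I compound (≈39–40 kBq/mL), then washed with nonradioactive medium and PBS. Cells were processed immediately (1 h) or re-incubated in fresh medium for 23 h (24 h). Cytoplasmic, nuclear and DNA fractions were gamma-counted.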

[18] = Drug uptake in cytoplasm of human SK-N-SH cells at 39.3 +/- 0.3 kBq/mL after 24 hrs by gamma counting method relative to control; assay type: ADME, subcellular; summary of the method: as §4
SK-N-SH [19] = experiment: Anticlonogenic activity against human SK-N-SH cells assessed as number of colonies at 39.3+/- 0.3 kBq/mL after 1 hr by crystal violet staining based assay; assay type: functional
Summary of the method: (§5)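 SK-N-SH cells exposed for 1 h to 125I-MIBG (39.3 ± 0.3 kBq/mL extracellular) or IDG (40 ± 0.5 kBq/mL). For the 1 h group, cells were washed with nonradioactive medium and PBS, harvested with trypsin and replated for the clonogenic assay. For the 24 h group, cells were washed, given fresh nonradioactive medium and incubated a further 23 h before plating. Colonies were counted.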

SK-N-SH [20] = experiment: Anticlonogenic activity against human SK-N-SH cells assessed as number of colonies at 39.3+/- 0.3 kBq/mL after 24 hr by crystal violet staining based assay; assay type: functional; summary of the method: as §5
[21] = Drug level in tumor of NCR nu/nu mouse xenografted with human BE(2)-C cells at 0.44 +/- 0.1 MBq administered intratumorally after 24 hrs by gamma counting method; assay type: ADME, tissue-based, Neoplasm; conditions: in vivo, other
Summary of the method: (§6)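 Athymic Ncr nu/nu female and male mice bearing subcutaneous BE(2)-C xenografts received intratumor injections of the 125I agent. Tissues, tumor and blood were collected at 24 h and counted for radioactivity, expressed as %ID/g. Tumor-to-blood ratios were derived.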

[22] = Ratio of tumor to blood concentration in NCR nu/nu mouse xenografted with human BE(2)-C cells at 0.44 +/- 0.1 MBq administered intratumorally after 24 hrs by gamma counting method; assay type: ADME, tissue-based; conditions: tumour, other
Summary of the method: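 Athymic Ncr nu/nu female and male mice bearing subcutaneous BE(2)-C xenografts were given a single intratumoral injection of the 125I-labelled agent. Tumor and tissues were collected at 24 h, 125I was γ-counted, and uptake was expressed as %ID/g. The tumor-to-blood ratio was derived from the %ID/g values.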

[23] = Drug level in adrenal gland of NCR nu/nu mouse xenografted with human BE(2)-C cells at 0.44 +/- 0.1 MBq administered intratumorally after 24 hrs by gamma counting method; assay type: ADME, tissue-based; conditions: in vivo, other; summary of the method: as §6
[24] = Drug level in tumor of NCR nu/nu mouse xenografted with human BE(2)-C cells at 0.83 +/- 0.09 MBq administered intratumorally after 24 hrs by gamma counting analysis; assay type: ADME, tissue-based, Neoplasm; conditions: in vivo, other; summary of the method: as §6

T1 sequence (P23975 whole entry): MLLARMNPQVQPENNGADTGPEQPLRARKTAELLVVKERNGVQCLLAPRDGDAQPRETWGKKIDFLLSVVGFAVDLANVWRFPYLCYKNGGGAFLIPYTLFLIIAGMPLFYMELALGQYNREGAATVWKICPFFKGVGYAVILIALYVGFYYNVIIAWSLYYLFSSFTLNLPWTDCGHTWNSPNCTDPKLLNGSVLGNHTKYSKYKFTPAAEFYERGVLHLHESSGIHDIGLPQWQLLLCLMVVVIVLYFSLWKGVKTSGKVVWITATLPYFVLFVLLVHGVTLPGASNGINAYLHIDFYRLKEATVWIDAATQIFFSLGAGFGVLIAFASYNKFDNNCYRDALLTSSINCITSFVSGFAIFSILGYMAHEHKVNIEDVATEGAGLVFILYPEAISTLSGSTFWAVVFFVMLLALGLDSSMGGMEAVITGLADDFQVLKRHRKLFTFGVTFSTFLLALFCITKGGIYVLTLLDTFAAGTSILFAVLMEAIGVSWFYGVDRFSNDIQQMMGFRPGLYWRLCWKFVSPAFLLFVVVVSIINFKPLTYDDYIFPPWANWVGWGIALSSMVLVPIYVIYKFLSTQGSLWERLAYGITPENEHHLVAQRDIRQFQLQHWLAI

pKa [4]	logP [5]	half-life [6]	Stability [10]	Drug uptake [11]	Compound	also measured
12.2	-0.2	53.4 min	Unstable	Dose-dependent effect and Tde	N=C(N)NCCCCCC(=O)OC[C@H]1O[C@@H](n2cc([125I])c(=O)[nH]c2=O)C[C@@H]1O	remaining at 5 min [7]: 77%; remaining at 1 h [8]: 47%; remaining at 24 h [9]: 30%; Drug recovery [12]: > 99%
11.9	-1.48	23.4 min	Unstable	Dose-dependent effect and Tde	N=C(N)NCCC(=O)OC[C@H]1O[C@@H](n2cc([125I])c(=O)[nH]c2=O)C[C@@H]1O	–

Continued, molecule first:

Compound	pKa [4]	logP [5]	half-life [6]	Stability [10]	Drug uptake [11]	also measured
N=C(N)NC[C@H]1O[C@@H](n2cc([125I])c(=O)[nH]c2=O)C[C@@H]1O	11.5	-1.3	–	–	–	Stability [1]: Unstable; Drug uptake [2]: 0.00001 mBq; Drug uptake [3]: 0.00054 mBq
CC(C)(C)c1cc(C(C)(C)C)c2c(c1F)COP(=O)(OC[C@H]1O[C@@H](n3cc([125I])c(=O)[nH]c3=O)C[C@@H]1OC(=O)CCCCCNC(=N)N)O2 (some centres undefined)	12.1	4.58	900 min	Unstable	Dose-dependent effect and Tde	Drug uptake [13]: 14%; Drug uptake [14]: 42%; Drug uptake [15]: 1.85 mBq; Drug uptake [16]: 0.05 mBq
N=C(N)NCc1ccc(C(=O)OC[C@H]2O[C@@H](n3cc([125I])c(=O)[nH]c3=O)C[C@@H]2O)cc1	11.9	0.26	45.6 min	Unstable	Dose-dependent effect and Tde	–
N=C(N)NCc1cccc([125I])c1	–	–	–	–	–	Drug recovery [12]: 0%; Drug uptake [17]: 87%; Drug uptake [18]: 74%; Activity (SK-N-SH [19]): 229; Activity (SK-N-SH [20]): 250; Drug uptake [21]: 1.85 % ID/g; Ratio [22]: 19; Drug uptake [23]: 4.64 % ID/g; Drug uptake [24]: 1.85 % ID/g
N=C(N)NCc1cccc(I)c1 [IOBENGUANE]	11.8	1.63	–	–	–	–

From ChEMBL document CHEMBL4402514, “Norepinephrine-Transporter-Targeted and DNA-Co-Targeted Theranostic Guanidines” (J Med Chem, 2020)
